The source of these data is ChEMBL document CHEMBL1155834, “Antimicrobial diterpenes from Trigonostemon chinensis” (2008).

Molecules are shown by their SMILES. Values after ≈ are worked out from the molar mass of the structure shown.

One assay relates to Helicobacter pylori. Briefly: Antibacterial activity against Helicobacter pylori SS1 after 96 hrs. The following applies: SS1, 96 h. The assay is classed as functional. In outline:
(§1)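 Agar plates inoculated with H. pylori cells suspended in saline at 10^8 cfu/mL, incubated 37 °C for 96 h microaerobically (5% O2, 10% CO2, 85% N2) alongside blank and positive controls. Triplicate tests.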
With `C=CC1=C(C)C(=O)C=C2[C@]1(OO)CC[C@H](C(=C)C)[C@@]2(C)CCC(=O)OC` [TRIGONOCHINENE C], the MIC came out at 50 µg/mL (≈ 139 µM).

For `C=CC1=C(C)C(=O)C=C2[C@]1(O)CC[C@H](C(=C)C)[C@@]2(C)CCC(=O)OC` [TRIGONOCHINENE B], the MIC is 12.5 µg/mL (≈ 36.3 µM).

Consider `Cc1ncc([N+](=O)[O-])n1CCO` [METRONIDAZOLE], for which the minimal inhibitory concentration (MIC) turned out to be 0.5 µg/mL (≈ 2.92 µM).

The next assay concerns Candida albicans. Nature of the assay: Antifungal activity against Candida albicans after 48 hrs.
Conditions: not given
The assay is classed as functional. In outline: (§2)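 Fungi grown in Sabouraud dextrose broth with compound at 37 °C for 48 h. MIC is the lowest concentration completely inhibiting visible growth.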
In the case of `COC(=O)C1=CC[C@@]23CC[C@@H]([C@@](C)(/C=C/C=C(\C)C(=O)O)OC2=O)[C@@]3(OC(C)=O)CC1` [PSEUDOLARIC ACID B], the lowest concentration to inhibit growth (MIC) was 6.25 µg/mL (≈ 14.5 µM).

Regarding `C=CC1=C(C)C(=O)C=C2[C@]1(OO)CC[C@H](C(=C)C)[C@@]2(C)CCC(=O)OC` [TRIGONOCHINENE C], the MIC is greater than 50 µg/mL.

The compound `C=CC1=C(C)C(=O)C=C2[C@]1(O)CC[C@H](C(=C)C)[C@@]2(C)CCC(=O)OC` [TRIGONOCHINENE B] displayed a minimum inhibitory concentration (MIC) greater than 50 µg/mL.

The next assay has as its system Helicobacter pylori. Briefly: Antibacterial activity against metronidazole-resistant Helicobacter pylori ATCC 43504 after 96 hrs. In kind it is functional. The following applies: ATCC 43504, 96 h. The procedure, abridged: as §1
`C=CC1=C(C)C(=O)C=C2[C@]1(OO)CC[C@H](C(=C)C)[C@@]2(C)CCC(=O)OC` [TRIGONOCHINENE C] returned an MIC of 50 µg/mL (≈ 139 µM).

As to `C=CC1=C(C)C(=O)C=C2[C@]1(O)CC[C@H](C(=C)C)[C@@]2(C)CCC(=O)OC` [TRIGONOCHINENE B], the lowest concentration to inhibit growth (MIC) was 25 µg/mL (≈ 72.6 µM).

The compound `Cc1ncc([N+](=O)[O-])n1CCO` [METRONIDAZOLE] yielded a minimum inhibitory concentration (MIC) of 128 µg/mL (≈ 748 µM).

The test system of another assay is Shigella flexneri. Briefly: Antibacterial activity against Shigella flexneri after 18 hrs. In kind it is functional.
Conditions: not given
The procedure, abridged: (§3)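 Broth dilution in Mueller Hinton broth, compounds dissolved in DMSO. Cells incubated aerobically with compound at 37 °C for 18 h, with DMSO-only blank cultures. MIC is the lowest concentration giving complete inhibition of visible growth.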
`C=CCc1ccc(O)c(-c2cc(CC=C)ccc2O)c1` [MAGNOLOL] returned an MIC greater than 50 µg/mL.

In the case of `C=CC1=C(C)C(=O)C=C2[C@]1(OO)CC[C@H](C(=C)C)[C@@]2(C)CCC(=O)OC` [TRIGONOCHINENE C], the MIC was greater than 50 µg/mL.

For `C=CC1=C(C)C(=O)C=C2[C@]1(O)CC[C@H](C(=C)C)[C@@]2(C)CCC(=O)OC` [TRIGONOCHINENE B], the MIC is greater than 50 µg/mL.

In a further assay the test system is Nannizzia gypsea. Briefly: Antifungal activity against Microsporum gypseum after 48 hrs. The assay is classed as functional.
Conditions: not given
The procedure, abridged: as §2
In turn, `COC(=O)C1=CC[C@@]23CC[C@@H]([C@@](C)(/C=C/C=C(\C)C(=O)O)OC2=O)[C@@]3(OC(C)=O)CC1` [PSEUDOLARIC ACID B] yielded a minimal inhibitory concentration (MIC) of 12.5 µg/mL (≈ 28.9 µM).

Compound `C=CC1=C(C)C(=O)C=C2[C@]1(OO)CC[C@H](C(=C)C)[C@@]2(C)CCC(=O)OC` [TRIGONOCHINENE C] displayed an MIC greater than 50 µg/mL.

In the case of `C=CC1=C(C)C(=O)C=C2[C@]1(O)CC[C@H](C(=C)C)[C@@]2(C)CCC(=O)OC` [TRIGONOCHINENE B], the minimal inhibitory concentration (MIC) was greater than 50 µg/mL.

The test system of the next assay is Pseudomonas aeruginosa. Briefly: Antibacterial activity against Pseudomonas aeruginosa after 18 hrs. The assay is classed as functional.
Conditions: not given
The procedure, abridged:
as §3
`C=CCc1ccc(O)c(-c2cc(CC=C)ccc2O)c1` [MAGNOLOL] registered a minimal inhibitory concentration (MIC) greater than 50 µg/mL.

In turn, `C=CC1=C(C)C(=O)C=C2[C@]1(OO)CC[C@H](C(=C)C)[C@@]2(C)CCC(=O)OC` [TRIGONOCHINENE C] had a minimal inhibitory concentration (MIC) greater than 50 µg/mL.

`C=CC1=C(C)C(=O)C=C2[C@]1(O)CC[C@H](C(=C)C)[C@@]2(C)CCC(=O)OC` [TRIGONOCHINENE B] gave an MIC greater than 50 µg/mL.

A further assay deals with Escherichia coli. Briefly: Antibacterial activity against Escherichia coli after 18 hrs. In kind it is functional.
Conditions: not given
The procedure, abridged:
as §3
`C=CCc1ccc(O)c(-c2cc(CC=C)ccc2O)c1` [MAGNOLOL] gave an MIC greater than 50 µg/mL.

Compound `C=CC1=C(C)C(=O)C=C2[C@]1(OO)CC[C@H](C(=C)C)[C@@]2(C)CCC(=O)OC` [TRIGONOCHINENE C] gave an MIC greater than 50 µg/mL.

`C=CC1=C(C)C(=O)C=C2[C@]1(O)CC[C@H](C(=C)C)[C@@]2(C)CCC(=O)OC` [TRIGONOCHINENE B] yielded a minimal inhibitory concentration (MIC) greater than 50 µg/mL.

Another assay concerns Staphylococcus epidermidis. Nature of the assay: Antibacterial activity against Staphylococcus epidermidis ATCC 12228 after 18 hrs. The assay is classed as functional. The following applies: ATCC 12228, 18 h. In outline: as §3
Regarding `C=CCc1ccc(O)c(-c2cc(CC=C)ccc2O)c1` [MAGNOLOL], the lowest concentration to inhibit growth (MIC) was 6.25 µg/mL (≈ 23.5 µM).

The compound `C=CC1=C(C)C(=O)C=C2[C@]1(OO)CC[C@H](C(=C)C)[C@@]2(C)CCC(=O)OC` [TRIGONOCHINENE C] came in with a minimal inhibitory concentration (MIC) of 25 µg/mL (≈ 69.4 µM).

With `C=CC1=C(C)C(=O)C=C2[C@]1(O)CC[C@H](C(=C)C)[C@@]2(C)CCC(=O)OC` [TRIGONOCHINENE B], the MIC is greater than 50 µg/mL.

The next assay relates to Micrococcus luteus. Nature of the assay: Antibacterial activity against Micrococcus luteus ATCC 9341 after 18 hrs. The assay is classed as functional. The following applies: ATCC 9341, 18 h. In outline: as §3
Consider `C=CCc1ccc(O)c(-c2cc(CC=C)ccc2O)c1` [MAGNOLOL], for which inhibition of growth (MIC) required 6.25 µg/mL (≈ 23.5 µM).

In turn, `C=CC1=C(C)C(=O)C=C2[C@]1(OO)CC[C@H](C(=C)C)[C@@]2(C)CCC(=O)OC` [TRIGONOCHINENE C] yielded an MIC of 12.5 µg/mL (≈ 34.7 µM).

The compound `C=CC1=C(C)C(=O)C=C2[C@]1(O)CC[C@H](C(=C)C)[C@@]2(C)CCC(=O)OC` [TRIGONOCHINENE B] came in with a minimum inhibitory concentration (MIC) greater than 50 µg/mL.

A further assay relates to Staphylococcus aureus. Briefly: Antibacterial activity against Staphylococcus aureus ATCC 25923 after 18 hrs. The following applies: ATCC 25923, 18 h. The assay is classed as functional. The procedure, abridged:
as §3
In the case of `C=CCc1ccc(O)c(-c2cc(CC=C)ccc2O)c1` [MAGNOLOL], 12.5 µg/mL (≈ 46.9 µM) was the least that counted as inhibitory (MIC).

In turn, `C=CC1=C(C)C(=O)C=C2[C@]1(OO)CC[C@H](C(=C)C)[C@@]2(C)CCC(=O)OC` [TRIGONOCHINENE C] yielded an MIC of 50 µg/mL (≈ 139 µM).

`C=CC1=C(C)C(=O)C=C2[C@]1(O)CC[C@H](C(=C)C)[C@@]2(C)CCC(=O)OC` [TRIGONOCHINENE B] displayed a minimum inhibitory concentration (MIC) greater than 50 µg/mL.

The subject of the next assay is Bacillus subtilis. Nature of the assay: Antibacterial activity against Bacillus subtilis CMCC 63501 after 18 hrs. In kind it is functional.
Conditions: not given
The procedure, abridged:
as §3
For the compound `C=CCc1ccc(O)c(-c2cc(CC=C)ccc2O)c1` [MAGNOLOL], the MIC is 12.5 µg/mL (≈ 46.9 µM).

`C=CC1=C(C)C(=O)C=C2[C@]1(OO)CC[C@H](C(=C)C)[C@@]2(C)CCC(=O)OC` [TRIGONOCHINENE C] returned an MIC of 12.5 µg/mL (≈ 34.7 µM).

In turn, `C=CC1=C(C)C(=O)C=C2[C@]1(O)CC[C@H](C(=C)C)[C@@]2(C)CCC(=O)OC` [TRIGONOCHINENE B] displayed a minimum inhibitory concentration (MIC) greater than 50 µg/mL.

The MIC is the smallest concentration in the dilution series that meets the test's criterion for growth inhibition. A high value points to a less susceptible organism.
